# Apaf1 inhib: blocks human Apaf-1 apoptosome activity; reconstituted apoptosome caspase-3 activity, DEVD-Rh110 fluorescence; O14727; inhibition, % at 20 µM; 0.71% of 330,000 active; active means inhibition of at least 40% at 20 µM;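 further: plate controls were DMSO wells for no effect and DEVD-CHO caspase inhibitor wells for full effect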
#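 Assay system – apoptosome proteins · Medium – Hepes buffer, pH 7.5 · Also added – cytochrome c with DEVD-Rh110 · Timing – 30 min compound preincubation, 50 min activation, room temperature · Detection – Rh110 fluorescence, excitation 480 nm, emission 540 nm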
# TDP2 absorb: TDP2 (human) inhibition, absorbance primary screen | recombinant TDP2, T5PNP hydrolysis, p-nitrophenol absorbance 415 nm | O95551 | 0.34% of 370,000 active | inhibition, % at 12.8 µM;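 active means inhibition above the mean of all tested compounds plus 3 SD, set per campaign, cut at about 25% in these data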;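 further: 0% = DMSO with enzyme and 100% = buffer with substrate but no TDP2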
#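 Assay system: recombinant human TDP2 / Reagent: T5PNP substrate at 5 mM, a TopII-DNA adduct mimic / Measured by: epi absorbance from released p-nitrophenol / Evaluation: % inhibition relative to enzyme-containing and enzyme-free wells / Control set: enzyme-free and DMSO wells / Replicates: each compound tested once, singlicate / Schedule: enzyme reaction with compound for 2 h at 37 °C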
# PP5 primary: blocks human protein phosphatase 5 activity | P53041 | purified PP5c, OMFP substrate fluorescence | inhibition, % at 6.7 µM | 0.18% of 320,000 active;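 active means inhibition above the campaign's mean inhibition across all tested compounds plus 3 SD, cut at about 9.5% in these data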;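 further: 0% = DMSO only and 100% = 100 µM cantharidin control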
# PP1 inh: PP1-alpha (human) inhibition in PP5 counter-screen; purified PP1alpha, OMFP fluorescence; P62136; inhibition, % at 6.7 µM; 0.9% of 320,000 active;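 active means inhibition above the mean inhibition of all tested compounds plus 3 SD, computed separately for each screening campaign, cut at about 15% in these data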
# Target sequence (P62136 whole entry, looked up): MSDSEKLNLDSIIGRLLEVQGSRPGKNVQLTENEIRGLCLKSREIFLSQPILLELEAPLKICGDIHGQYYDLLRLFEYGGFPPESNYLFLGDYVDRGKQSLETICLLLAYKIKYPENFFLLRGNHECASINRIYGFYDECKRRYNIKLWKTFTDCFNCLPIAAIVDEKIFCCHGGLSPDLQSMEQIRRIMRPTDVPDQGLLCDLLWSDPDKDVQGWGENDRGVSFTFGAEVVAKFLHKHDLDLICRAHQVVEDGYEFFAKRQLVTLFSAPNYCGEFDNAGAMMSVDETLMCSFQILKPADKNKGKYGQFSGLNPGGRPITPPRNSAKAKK
# GSTO1 inh: GSTO1 inhibition, counter-screen for RBBP9 inhibitors; inhibition, % at 5.96 µM; 1.1% of 300,000 active; recombinant GSTO1, activity-based probe fluorescence polarization; P78417;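 active means inhibition above the campaign mean inhibition plus 3 SD, cut at about 35% in these data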;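 further: 0% = GSTO1-1 with DMSO and 100% = wells lacking GSTO1-1 enzyme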
# Apaf-1 inh conf: confirmation of Apaf-1 inhibitors | shares compounds with Apaf1 inhib | reconstituted apoptosome, caspase-3 DEVD-Rh110 fluorescence | inhibition, % at 20 µM | 25% of 1,800 active | AID 504614;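 active means mean inhibition of at least 40% at 20 µM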;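 further: plate controls were DMSO wells for no effect and DEVD-CHO caspase inhibitor control wells for full effect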
# Rh110 interf inh: interferes with Rh110 fluorescence, flagging false Apaf-1 inhibitors | shares compounds with Apaf1 inhib | Rh110 fluorescence interference, quenched caspase reaction | 1,800 tested, under 10 active | activation (fluorescence interference), % at 20 µM | AID 504615;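 active means signal rise of 40% or more at 20 µM, treated as a fluorescence artifact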
# Fluor interf inh: Apaf-1 inhibitor counter-screen fluorescence artifact. shares compounds with Apaf1 inhib. fluorescence interference counterscreen, Apaf-1 assay format. IC50, µM. 460 tested, under 10 active; call rule not given here
# Active calls of the source: *; / = not tested or not shown. Shown are actives, neighbours in structure and some others; about 2.1% of the full set was active somewhere.
SMILES,Apaf1 inhib,TDP2 absorb,PP5 primary,PP1 inh,GSTO1 inh,Apaf-1 inh conf,Rh110 interf inh,others
Cc1ccc(S(=O)(=O)NCc2ccccc2)cc1C(=O)N1CCN(c2ccccc2)CC1,58*,-1,8,-4,/,40,8,
O=C(CSc1nnc(COc2ccccc2)n1-c1ccc(Cl)cc1)Nc1ccc(OCc2ccccc2)cc1,/,-1,/,/,/,/,/,
Cc1ccc(N2C(=O)CSCC2=O)cc1,2,-2,0,-2,3,/,/,
O=C(COc1ccc2c3c(c(=O)oc2c1)CCC3)N1CCN(c2ccc(F)cc2)CC1,42*,-3,1,1,2,11,3,
Cc1nn(-c2cccc(Cl)c2)c2c1C(c1ccncc1)C(C#N)=C(N)O2 (centres undefined),16,22,1,2,7,/,/,
CC(C)[C@@H](C(=O)N[C@@H](CCc1ccc(O)cc1)C(=O)O)N(C)C(=O)[C@H](CO)NC(=O)[C@@H](O)[C@H](N)CCCCCCCCl,/,-2,/,/,/,/,/,
COc1cc(C2C(C#N)=C(C)NC3=C2C(=O)c2ccccc23)cc(OC)c1OC (centres undefined),54*,5,2,-4,5,28,11,
CCC[C@@H](CN1CCC[C@H]1CN1C(N)=NC[C@@H]1Cc1ccccc1)N1C[C@@H](Cc2ccccc2)N(CCCC2CCCC2)C1=N,70*,/,/,/,/,13,4,
COC(=O)[C@]12C[C@H](CC(=O)N3CCCC3)C(=O)N(CCC3=CCCCC3)C1=C[C@H](C1CCCC1)O[C@@H]2C,/,-5,/,/,/,/,/,
Cc1cc(C)c(C#N)c(SCC(=O)Nc2nonc2N)n1,64*,-16,0,0,12,12,14,
Cc1ccc(Cn2nnc3c(=O)[nH]c(C4CCN(S(=O)(=O)c5ccc(C)cc5)CC4)nc32)cc1,20,-13,5,14,-10,/,/,
COc1ccc(OC)c(-c2oc3ccccc3c(=O)c2O)c1,3,4,0,4,-4,/,/,
COc1ccc(S(=O)(=O)N2CCCCCC2)cc1C(=O)NCCc1ccccc1,47*,-1,1,-1,/,36,-7,
CC1CCN(CC(=O)Nc2ccc(S(=O)(=O)N3CCC(C)CC3)cc2)CC1,-7,7,3,-1,-1,/,/,
O=C(C[n+]1cccc(C(=O)N/N=C/c2ccc(Br)cc2)c1)c1ccccc1,50*,-20,3,7,/,15,1,
COc1ccc(CCN(Cc2cccs2)S(=O)(=O)c2ccc(C)s2)cc1OC,/,-4,/,/,/,/,/,
CC(=O)NC(c1ccco1)c1ccc2cccnc2c1O (centres undefined),-13,/,-1,0,7,/,/,
CC(C)N(Cc1cc2ccccc2[nH]c1=O)C(=O)C1CCCCC1,57*,-11,1,-4,-8,65*,6,Fluor interf inh=>100
Cc1cc2oc3cc(NCCC4CCCN4C)ccc3c(=O)c2cc1C (centres undefined),44*,4,0,0,-136,9,17,
Clc1ccccc1OCc1nn2c(-c3ccncc3)nnc2s1,41*,5,3,3,-9,50*,7,Fluor interf inh=>100
Oc1ccc(CNc2ccc(C(F)(F)F)cc2F)c2cccnc12,/,5,/,/,/,/,/,
CCOC(=O)N1CCN(S(=O)(=O)c2ccc(C(=O)N(CCN(C)C)c3nc4ccc(CC)cc4s3)cc2)CC1,4,-7,2,2,0,/,/,
CCn1c2ccccc2c2cc(NC(=O)CSc3nnc(-c4ccccc4)n3Cc3ccco3)ccc21,/,-7,/,/,/,/,/,
CCOc1cc(CNc2ccc3cn[nH]c3c2)ccc1OC,85*,30*,7,-2,18,49*,-2,Fluor interf inh=>100
CC(C)c1onc(C(=O)N(C)Cc2ccccc2)c1[N+](=O)[O-],2,-3,2,2,11,/,/,
Cc1ccc(S(=O)(=O)N2CCCCC2)cc1C(=O)N(C)CCOc1ccccc1,30,-5,1,-3,4,/,/,
CCC(C)CNC(=O)c1cn(C(C)c2ccccc2)nn1 (centres undefined),/,10,/,/,/,/,/,
